Data on one compound can be found in ChEMBL document CHEMBL4028886 (J Med Chem, 2017).

Activity calls are given as the source filed them. The calls are words filed in the database; no cut-off is given here.

Data set [1] concerns the target Sodium-dependent noradrenaline transporter (Homo sapiens, UniProt P23975). As to the kind of experiment: Inhibition of re-uptake of [3H]MPP+ at human NET expressed in HEK293 cells preincubated for 5 mins followed by […] addition measured after 3 min by liquid scintillation counting. It counts as cell-based. Conditions: hek293. An outline of the steps: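 HEK293 cells stably expressing human DAT or NET, seeded on PDL-coated plates 24 h before. Preincubated 5 min in Krebs–HEPES buffer pH 7.3 with compound at 0.001 μM to 1 mM (DMSO stock diluted in buffer). Substrate then added: 0.2 μM [3H]dopamine for DAT, 1 min; 0.05 μM [3H]MPP+ for NET, 3 min. Room temperature. Uptake stopped with ice-cold buffer. Cells lysed in 1% SDS and counted by scintillation. Unspecific uptake defined with 10 μM mazindol. IC50 by nonlinear regression.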

The subject of data set [2] is Rattus norvegicus. As to the kind of experiment: Neurotoxicity in Sprague-Dawley rat assessed as effect on total distance traveled at 10 mg/kg, ip administered 30 mins prior to test by open field test relative to control. It counts as toxicity, organism-based. Particulars: in vivo, 0.5 h. An outline of the steps: (§1)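 Male Sprague–Dawley rats, 10 per group, given 10 mg/kg ip daily for 10 days and 30 min before each test. DMSO vehicle group as control. Open field arena 100 × 100 cm with 40 cm walls. Animals video-tracked for 10 min.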

Data set [3] relates to Rattus norvegicus. In words: Neurotoxicity in Sprague-Dawley rat assessed as effect on large movements at 10 mg/kg, ip administered 30 mins prior to test by open field test relative to control. Conditions: in vivo, 0.5 h. It counts as toxicity, organism-based. The method, boiled down: as §1
The subject of data set [4] is Rattus norvegicus. As to the kind of experiment: Neurotoxicity in Sprague-Dawley rat assessed as effect on frequency of spontaneous changes of direction at 10 mg/kg, ip administered 30 mins prior to test by open field test. It counts as toxicity, organism-based. Particulars: in vivo, 0.5 h. An outline of the steps:
as §1

In data set [5] the test system is Rattus norvegicus. As to the kind of experiment: Neurotoxicity in Sprague-Dawley rat assessed as effect on time spent on revolving rod at 10 mg/kg, ip administered 30 mins prior to test by rotarod test relative to control. Particulars: in vivo, 0.5 h. It counts as toxicity, organism-based. The method, boiled down: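 Male Sprague–Dawley rats, 10 per group, dosed 10 mg/kg ip daily for 10 days and 30 min before testing. DMSO vehicle controls. Rotarod, time spent on the revolving rod recorded.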
For orientation: Falling from the rotarod earlier than controls is read as motor impairment.

In data set [6] the test system is Rattus norvegicus. As to the kind of experiment: Neurotoxicity in Sprague-Dawley rat assessed as effect on immobility time at 10 mg/kg, ip administered 30 mins prior to test by forced swim test relative to control. It counts as toxicity, organism-based. Conditions: in vivo, 0.5 h. An outline of the steps: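 Male Sprague–Dawley rats, 10 per group, dosed 10 mg/kg ip daily for 10 days and 30 min before testing. DMSO vehicle controls. Forced swim in a cylinder 18 cm diameter with 23 cm water at 25 °C. 15 min pretest, then a 5 min test 24 h later. Immobility duration scored over the 5 min.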

For data set [7], the system named is Rattus norvegicus. In words: Neurotoxicity in Sprague-Dawley rat assessed as body position score at 10 mg/kg, ip administered 30 mins prior to test (reference value: 1.8 +/- 0.4216). It counts as toxicity, organism-based. Particulars: in vivo, 0.5 h.
Data set [8] deals with Sodium-dependent dopamine transporter (Homo sapiens, UniProt Q01959). As to the kind of experiment: Displacement of [3H]WIN 35,428 from human DAT expressed in HEK293 cells at 1 and 3 uM after 30 mins in presence of increasing concentration of cocaine by liquid scintillation counting. It counts as cell-based. An outline of the steps:
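Intact HEK-DAT cells on PDL-coated plates, in binding buffer (HEPES, NaCl, KCl, CaCl2, MgCl2, 10 μM ZnCl2, glucose, pH 7,3). Incubated with ~10 nM [3H]WIN 35,428, fixed concentrations of test compound and cocaine 0.001–1 μM, 30 min at 25 °C. Nonspecific binding defined with 30 μM mazindol. Cells lysed in 1% SDS and counted by scintillation. Reciprocal of bound (fmol) plotted against cocaine concentration as Dixon plot. Three experiments in triplicate, mean ± SD.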

Sodium-dependent noradrenaline transporter, sequence (P23975 whole entry): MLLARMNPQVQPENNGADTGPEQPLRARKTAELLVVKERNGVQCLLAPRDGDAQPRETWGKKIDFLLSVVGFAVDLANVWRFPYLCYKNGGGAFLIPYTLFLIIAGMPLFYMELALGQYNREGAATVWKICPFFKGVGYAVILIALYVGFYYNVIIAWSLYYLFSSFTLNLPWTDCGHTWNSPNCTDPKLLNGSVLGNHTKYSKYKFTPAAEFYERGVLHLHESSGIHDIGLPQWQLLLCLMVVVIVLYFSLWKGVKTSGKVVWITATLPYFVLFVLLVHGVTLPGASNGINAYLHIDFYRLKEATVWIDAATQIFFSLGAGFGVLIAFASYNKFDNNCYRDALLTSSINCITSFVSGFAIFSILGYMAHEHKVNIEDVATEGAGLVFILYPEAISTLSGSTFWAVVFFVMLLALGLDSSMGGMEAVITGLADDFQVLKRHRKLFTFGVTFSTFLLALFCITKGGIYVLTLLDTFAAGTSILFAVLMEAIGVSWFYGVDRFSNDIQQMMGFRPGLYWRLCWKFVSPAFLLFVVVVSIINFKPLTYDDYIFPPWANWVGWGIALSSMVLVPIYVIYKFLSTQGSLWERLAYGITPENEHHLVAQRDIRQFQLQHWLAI
Sodium-dependent dopamine transporter, sequence (Q01959 whole entry): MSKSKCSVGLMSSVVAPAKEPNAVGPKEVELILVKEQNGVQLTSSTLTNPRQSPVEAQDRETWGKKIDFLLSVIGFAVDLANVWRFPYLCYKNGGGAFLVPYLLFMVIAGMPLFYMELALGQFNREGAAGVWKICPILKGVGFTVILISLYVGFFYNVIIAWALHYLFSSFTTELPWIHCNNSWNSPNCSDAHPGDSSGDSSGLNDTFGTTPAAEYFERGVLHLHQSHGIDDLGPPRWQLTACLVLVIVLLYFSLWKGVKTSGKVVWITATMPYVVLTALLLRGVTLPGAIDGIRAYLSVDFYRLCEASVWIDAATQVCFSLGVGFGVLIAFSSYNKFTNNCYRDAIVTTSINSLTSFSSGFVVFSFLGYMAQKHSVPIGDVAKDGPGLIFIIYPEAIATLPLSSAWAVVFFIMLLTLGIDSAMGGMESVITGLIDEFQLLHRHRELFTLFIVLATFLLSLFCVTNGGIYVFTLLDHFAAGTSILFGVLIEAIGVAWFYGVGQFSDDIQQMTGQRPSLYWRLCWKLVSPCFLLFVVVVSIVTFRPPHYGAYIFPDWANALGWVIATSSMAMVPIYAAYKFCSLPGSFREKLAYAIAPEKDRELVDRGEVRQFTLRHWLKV

As for `[O-][S+](Cc1cccs1)C(c1ccccc1)c1ccccc1` (stereo not drawn), in data set [1], the IC50 entry is on record as “Not Active”. Besides, the Activity result is on record as “Non-Toxic” in data set [2]; “Non-Toxic” in data set [3]; “Non-Toxic” in data set [4]; “Non-Toxic” in data set [5]; “Non-Toxic” in data set [6]; 1.9 in data set [7]. Moreover, the inhibition entry in data set [8] is “Active”.
